Test results reported in ChEMBL document CHEMBL4425108, “A Selective and Slowly Reversible Inhibitor of l-Type Amino Acid Transporter 1 (LAT1) Potentiates Antiproliferative Drug Efficacy in Cancer Cells” (J Med Chem, 2016).
The source made the active and inactive calls. The calls are words filed in the database; no cut-off is given here.

Legend:
[1] = biological target: T1, Large neutral amino acids transporter small subunit 1 (Homo sapiens, UniProt Q01650); assay: Inhibition of LAT1 in human MCF7 cells assessed as potentiation of bestatin-induced antiproliferative activity by measuring reduction in cell viability at 100 uM measured after 72 hrs by resazurin dye-based fluorimetric analysis
Procedure, shortened: (§1)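 MCF-7 cells seeded 2 × 10^4/well on collagen-coated plates, treated one day later in growth medium with inhibitor (25 or 100 µM) plus bestatin or cisplatin (100 µM) for up to 3 days. Viability read daily by resazurin fluorescence (ex 560/em 590 nm). Viability is treated relative to untreated control. Mean ± SD, n=3.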

[2] = biological target: T1, Large neutral amino acids transporter small subunit 1; assay: Potency index, ratio of IC50 for 2-amino-2-norbornanecarboxylic acid to IC50 for test compound for inhibition of [14C]-L-leucine uptake at LAT1 in human MCF7 cells; assay type: cell-based
MCF7 [3] = assay: Antiproliferative activity against human MCF7 cells assessed as reduction in cell viability at 100 measured after 72 hrs by resazurin dye-based fluorimetric analysis; assay type: functional
Procedure, shortened: (§2)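 MCF-7 cells were seeded at 2 × 10^4 cells/well on collagen-coated plates and treated one day later. Agents were given alone or combined (25 or 100 µM with 100 µM partner drug) in growth medium for 3 days. Viability was read daily by resazurin fluorescence (ex 560/em 590 nm) and expressed relative to untreated controls.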

[4] = biological target: T1, Large neutral amino acids transporter small subunit 1; assay: Inhibition of LAT1 in human MCF7 cells assessed as potentiation of cisplatin-induced antiproliferative activity by measuring reduction in cell viability at 100 uM measured after 72 hrs by resazurin dye-based fluorimetric analysis; procedure, shortened: as §1
[5] = biological target: T1, Large neutral amino acids transporter small subunit 1; assay: Inhibition of LAT1 in human MCF7 cells assessed as potentiation of cisplatin-induced antiproliferative activity by measuring reduction in cell viability at 100 uM measured after 24 hrs by resazurin dye-based fluorimetric analysis; procedure, shortened: as §1
[6] = biological target: T1, Large neutral amino acids transporter small subunit 1; assay: Inhibition of LAT1 in human MCF7 cells assessed as potentiation of cisplatin-induced antiproliferative activity by measuring reduction in cell viability at 100 uM measured after 48 hrs by resazurin dye-based fluorimetric analysis; procedure, shortened: as §1
MCF7 [7] = assay: Antiproliferative activity against human MCF7 cells assessed as reduction in cell viability measured after 72 hrs by resazurin dye-based fluorimetric analysis; assay type: functional; conditions: for IC50: MCF7, 72 h; procedure, shortened: as §2
MCF7 [8] = assay: Antiproliferative activity against human MCF7 cells assessed as reduction in cell viability at 100 measured after 24 hrs by resazurin dye-based fluorimetric analysis; assay type: functional; procedure, shortened: as §2
MCF7 [9] = assay: Antiproliferative activity against human MCF7 cells assessed as reduction in cell viability at 100 measured after 48 hrs by resazurin dye-based fluorimetric analysis; assay type: functional; procedure, shortened: as §2
[10] = biological target: T1, Large neutral amino acids transporter small subunit 1; assay: Inhibition of LAT1 in human MCF7 cells assessed as potentiation of bestatin-induced antiproliferative activity by measuring reduction in cell viability at 100 uM measured after 24 hrs by resazurin dye-based fluorimetric analysis; procedure, shortened: as §1
[11] = biological target: T1, Large neutral amino acids transporter small subunit 1; assay: Inhibition of LAT1 in human MCF7 cells assessed as potentiation of bestatin-induced antiproliferative activity by measuring reduction in cell viability at 100 uM measured after 48 hrs by resazurin dye-based fluorimetric analysis; procedure, shortened: as §1
[12] = biological target: T1, Large neutral amino acids transporter small subunit 1; assay: Competitive inhibition of [14C]-L-leucine uptake at LAT1 in human MCF7 cells preincubated for 5 mins followed by addition of substrate measured during 5 mins by liquid scintillation counting; assay type: cell-based
[13] = biological target: T1, Large neutral amino acids transporter small subunit 1; assay: Drug uptake in human MCF7 cells assessed as LAT1 mediated drug transport per mg of protein at 100 uM after 30 mins by HPLC analysis; assay type: ADME, cell-based; conditions: mcf7, 0.5 h
Procedure, shortened: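 MCF-7 monolayers were incubated with 100 µM compound in HBSS at 37 °C for 5 or 30 min. Cells got three washes with ice-cold or warm (37 °C) HBSS; in the warm 30 min arm they were washed after 5 min and again after 30 min. Lysates (0.1 M NaOH) were quantified by HPLC-UV against a spiked lysate standard curve and normalised to protein (Bio-Rad assay).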

HT-29 = assay: Growth inhibition of human HT-29 cells measured after 96 hrs by Coulter counter based cell counting method; assay type: functional; conditions: HT-29, 96 h
[14] = Growth inhibition of human YD38 cells measured after 4 days by MTT assay; assay type: functional; conditions: 96 h
[15] = Ratio of IC50 for human HT-29 cells to IC50 for leucine uptake at LAT1 in human HT-29 cells
[16] = biological target: T1, Large neutral amino acids transporter small subunit 1; assay: Inhibition of [14C]-L-leucine uptake at LAT1 in human YD-38 cells after 1 hr by liquid scintillation counting; assay type: cell-based
[17] = Ratio of IC50 for human YD-38 cells to IC50 for leucine uptake at LAT1 in human YD-38 cells

T1 sequence (Q01650 whole entry): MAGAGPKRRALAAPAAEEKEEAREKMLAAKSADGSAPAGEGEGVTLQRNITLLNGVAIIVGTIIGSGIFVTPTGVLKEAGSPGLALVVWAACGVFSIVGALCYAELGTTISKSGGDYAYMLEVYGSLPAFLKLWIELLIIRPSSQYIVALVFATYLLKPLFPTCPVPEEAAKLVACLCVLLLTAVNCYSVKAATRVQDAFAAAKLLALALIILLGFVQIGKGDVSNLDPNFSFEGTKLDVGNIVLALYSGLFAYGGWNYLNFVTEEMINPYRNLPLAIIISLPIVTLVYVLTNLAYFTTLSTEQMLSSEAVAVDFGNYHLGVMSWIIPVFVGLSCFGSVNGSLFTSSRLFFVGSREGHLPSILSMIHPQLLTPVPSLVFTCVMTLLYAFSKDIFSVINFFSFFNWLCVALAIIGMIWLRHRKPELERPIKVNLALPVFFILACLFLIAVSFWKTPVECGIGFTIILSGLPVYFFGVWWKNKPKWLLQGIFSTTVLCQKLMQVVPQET

Ratio IC50 [2] | IC50 (MCF7 [7]) [µM] | IC50 [12] [µM] | Drug uptake [13] [nmol/mg] | IC50 [16] [µM] | SMILES | Activity [1] [%] | Activity (MCF7 [3]) | Activity [4] [%] | Activity [5] [%] | Activity [6] | Activity (MCF7 [7]) | Activity (MCF7 [8]) [%] | Activity (MCF7 [9]) | Activity [10] [%] | Activity [11] | IC50 (HT-29) [µM] | IC50 [14] [µM] | Ratio IC50 [15] | Ratio IC50 [17]
6 to 6.2 | 362 | 112 | 11.9 |  | NC1(C(=O)O)CC2CCC1C2 (centres undefined) | 3.13 | 24.1% | 42.7 | 35.9 | inactive | Dose-dependent effect | 13.9 | inactive | 30.8 | inactive |  |  |  | 
 |  |  |  | 0.79 | Nc1cc(COc2c(Cl)cc(C[C@H](N)C(=O)O)cc2Cl)c2oc(-c3ccccc3)nc2c1 |  |  |  |  |  |  |  |  |  |  | 4.1 | 69 | 68 - 87 | 68 - 87
 | 541 |  |  |  | CC(C)C[C@H](NC(=O)[C@@H](O)[C@H](N)Cc1ccccc1)C(=O)O [UBENIMEX] |  | inactive |  |  |  | Dose-dependent effect | 3.4 | 7.5% |  |  |  |  |  | 
